ChEMBL document CHEMBL1157696, “New oxapolycyclic cage amines with NMDA receptor antagonist and trypanocidal activities” (Bioorg Med Chem, 2010)
Activity calls are given as the source filed them. The calls are words filed in the database; no cut-off is given here.

What was measured:
[1] = biological target: Glutamate NMDA receptor; assay: Antagonist activity at NMDA receptor in rat cerebellar granule neurons assessed as inhibition of NMDA-induced increase in intracellular calcium level by fluorometric assay; type: functional, cell-based
Outline: (§1)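 Primary cerebellar granule neuron cultures on poly-L-lysine-coated glass coverslips, used after 7–14 days in vitro. Cells loaded with 6 µM Fura-2 AM for 45 min, then read fluorometrically in Locke-Hepes buffer at 37 °C under mild agitation. Cumulative increasing compound concentrations added after glutamate (100 µM, with 10 µM glycine) or NMDA challenge. Inhibition percentages fitted by variable-slope non-linear regression. At least three experiments on three culture batches.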

[2] = test system: Trypanosoma brucei; assay: Trypanocidal activity against Trypanosoma brucei 427 bloodstream form assessed as decrease in cell density at 5 ug/mL after 48 hrs by hemocytometry; type: functional, organism-based
[3] = biological target: Glutamate NMDA receptor; assay: Antagonist activity at NMDA receptor in rat cerebellar granule neurons assessed as inhibition of glutamate-induced increase in intracellular calcium level by fluorometric assay; type: functional, cell-based; outline: as §1
[4] = test system: Trypanosoma brucei; assay: Trypanocidal activity against Trypanosoma brucei 427 bloodstream form assessed as decrease in cell density after 48 hrs by hemocytometry; type: functional, organism-based; details: Trypanosoma brucei, 427, 48 h
Outline: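 Bloodstream-form T. brucei strain 427 kept at 37 °C in modified Iscove's medium, pH 7.4. Parasites grown 48 h across a range of drug concentrations, starting at 0.5 × 10⁴ cells/mL. Densities counted by hemocytometer and expressed as percent of control growth to derive IC50 and IC90. Performed in triplicate.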

[5] = test system: Trypanosoma brucei; assay: Ratio of compound to amantadine activity against Trypanosoma brucei 427 bloodstream form; type: functional
[6] = organism: Mus musculus; assay: Inhibition of MAO in mouse cortex at 50 uM by tube luminometry
Outline: (§2)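 MAO-Glo luminescent assay of non-specific MAO activity. Enzyme source was a crude mitochondrial preparation from NIH Swiss mouse cortex. Compounds tested at 10 and 50 µM.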

[7] = organism: Mus musculus; assay: Inhibition of MAO in mouse cortex at 10 uM by tube luminometry; outline: as §2

Compound	IC50 [1] [µM]	Activity [2]	IC50 [3] [µM]	IC50 [4] [µM]	IC90 [4] [µM]	Ratio [5]	inhibition [6]	inhibition [7]
c1ccc(CNC23CC4CC(CC(C2)c2ccccc24)O3)cc1	> 200	inactive	> 500					
C#CCNC12CC3CC(CC)(CC(C1)c1ccccc13)O2	> 200		> 500	15.2	25.6	>=10	inactive	inactive
CCC12CC3CC(N)(CC(C1)c1ccccc13)O2	> 200	inactive	> 500					
CN(C)C12CC3CC(CC(C1)c1ccccc13)O2	3.8	inactive	39					
CC(N)C12CC3CC(CC(C3)C1)C2 (stereo not given) [RIMANTADINE]					14			
NC12CC3CC(CC(C1)c1ccccc13)O2	35	inactive	408					
CNC12CC3CC(CC(C1)c1ccccc13)O2	6	inactive	28					
CCN(CC)C12CC3CC(C)(CC(C1)c1ccccc13)O2	7.7	inactive	22					
CN(C)C12CC3CC(C)(CC(C1)c1ccccc13)O2	3.9	inactive	7.7					
CCN(CC)C12CC3CC(CC(C1)c1ccccc13)O2	14		96					
CC12CC3CC(N)(CC(C1)c1ccccc13)O2	98	inactive	167					
CC12CC3CC(C)(C1)CC(N)(C3)C2 [MEMANTINE]				13.8	21.4			
NC(=O)CNC12CC3CC(CC(C1)c1ccccc13)O2	> 200	inactive	> 500				inactive	inactive
C#CCN(CC#C)C12CC3CC(CC(C1)c1ccccc13)O2	> 200	inactive	> 500				inactive	inactive
c1ccc(CN(Cc2ccccc2)C23CC4CC(CC(C2)c2ccccc24)O3)cc1	> 200	inactive	> 500					
C#CCN(C)[C@H](C)Cc1ccccc1								85.5%
c1ccc(CCNC23CC4CC(CC(C2)c2ccccc24)O3)cc1	> 200	inactive	> 500					
C#CCNC12CC3CC(CC(C1)c1ccccc13)O2	34	inactive	115				inactive	inactive
c1ccc2c(c1)C1CC3CC2CC(N2CCCCC2)(C1)O3	30		168					
CN(Cc1ccccc1)C12CC3CC(CC(C1)c1ccccc13)O2	> 200	inactive	> 500					
C#CCN(CC#C)C12CC3CC(CC)(CC(C1)c1ccccc13)O2	> 200		> 500	14.6	24.1	>=10	inactive	inactive
CCC12CC3CC(NCc4ccccc4)(CC(C1)c1ccccc13)O2	> 200		> 500	13.9	19.9	>=10		
